Activity calls are given as the source filed them. The rule behind the calls is not given here.
Key:
Homo sapiens = species on record: Homo sapiens; test: Selectivity ratio of EC50 for human S1P3R to EC50 for human S1P1R
Procedure, shortened: (§1)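 Agonist-evoked [35S]GTPγS binding was measured on human or rat S1P1 or S1P3 expressed in transfected CHO-K1 cells.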

[1] = biological target: Sphingosine 1-phosphate receptor 3 (Homo sapiens, UniProt Q99500); test: Agonist activity at human S1P3R expressed in CHO-K1 cells by [35S]GTPgammaS binding assay; assay type: functional, cell-based; procedure, shortened: as §1
[2] = biological target: Sphingosine 1-phosphate receptor 5 (Homo sapiens, UniProt Q9H228); test: Agonist activity at human S1P5R; assay type: functional
Rattus norvegicus [3] = species on record: Rattus norvegicus; test: Selectivity ratio of EC50 for rat S1P3R to EC50 for rat S1P1R; procedure, shortened: as §1
[4] = Agonist activity at rat S1P3R expressed in CHO-K1 cells by [35S]GTPgammaS binding assay; assay type: functional, cell-based; procedure, shortened: as §1
[5] = biological target: Sphingosine 1-phosphate receptor 1 (Rattus norvegicus, UniProt P48303); test: Agonist activity at rat S1P1 receptor expressed in CHO-K1 cells by [35S]GTPgammaS binding assay; assay type: functional, cell-based; procedure, shortened: as §1
[6] = biological target: Sphingosine 1-phosphate receptor 2 (Homo sapiens) (UniProt O95136); test: Binding affinity to human S1P2R
[7] = biological target: Sphingosine 1-phosphate receptor 1 (Homo sapiens, UniProt P21453); test: Agonist activity at human S1P1 receptor expressed in CHO-K1 cells by [35S]GTPgammaS binding assay; assay type: functional, cell-based; procedure, shortened: as §1
[8] = AUC (0 to infinity) in Sprague-Dawley rat at 0.1 mg/kg, po; assay type: ADME, organism-based, Plasma; design: dose 0.1 mg/kg, route oral, time infinity; conditions: blood
Procedure, shortened: (§2)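 Male Sprague−Dawley rats given one oral dose of parent drug at 0.1 or 1 mg/kg. Blood levels of parent and phosphate metabolite were measured over time. Bioavailability of the phosphate is the ratio of its AUC after oral dosing to its AUC after intravenous parent dosing at the same dose. Values are mean ± SD of four animals.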

Rattus norvegicus [9] = test: Lymphopenic activity in Lewis rat assessed as reduction in blood lymphocyte counts at 1 mg/kg, po after 12 hrs relative to control; assay type: functional; design: scale not given: the % may be the effect or the level left
Procedure, shortened: (§3)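 Lewis rats received one oral dose of 0.1 or 1 mg/kg in 1% MC vehicle. Lymphocytes were counted by automatic hemacytometer and expressed relative to vehicle controls. n = 5 per group, mean ± SE.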

[10] = Oral bioavailability in Sprague-Dawley rat at 1 mg/kg; assay type: ADME, organism-based; conditions: in vivo; procedure, shortened: as §2
Rattus norvegicus [11] = test: Cmax in Sprague-Dawley rat assessed as CS-0777-phosphate at 0.1 mg/kg, po; assay type: ADME, organism-based; design: dose 0.1 mg/kg, route oral; conditions: in vivo; procedure, shortened: as §2
[12] = Tmax in Sprague-Dawley rat at 1 mg/kg, po; assay type: ADME, organism-based; design: dose 1 mg/kg, route oral; conditions: in vivo; procedure, shortened: as §2
[13] = Half life in Sprague-Dawley rat at 0.1 mg/kg, po; assay type: ADME, organism-based; design: dose 0.1 mg/kg, route oral; conditions: in vivo; procedure, shortened: as §2
[14] = Volume of distribution at steady state in Sprague-Dawley rat at 1 mg/kg, iv; assay type: ADME, organism-based; design: dose 1 mg/kg, route intravenous; conditions: in vivo, read-out: Vdss
Procedure, shortened: (§4)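 Clearance and steady-state volume of distribution were calculated from blood data after intravenous dosing of the parent drug to male Sprague−Dawley rats at 0.1 or 1 mg/kg. Values are mean ± SD of four animals.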

Rattus norvegicus [15] = test: Reduction of cumulative disease score in Lewis rat EAE model at 0.1 mg/kg, po administered daily for 20 days measured after 8 to 21 days relative to control; assay type: functional, organism-based; design: dose 0.1 mg/kg
Procedure, shortened: (§5)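 EAE was induced in 6-week-old female Lewis rats by injecting guinea pig myelin basic protein fragment 68−82 with adjuvant into both hind footpads on day 0. Dosing was oral, daily on days 0–20 (0.01–1 mg/kg). Clinical score (0–6 scale) was recorded daily on days 8–21 and summed to a cumulative score. Analysis used a nonparametric Dunnett test versus vehicle.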

Rattus norvegicus [16] = test: Lymphopenic activity in Lewis rat assessed as recovery in blood lymphocyte counts at 1 mg/kg, po after 5 days; assay type: functional, organism-based; design: dose 1 mg/kg; procedure, shortened: as §3
[17] = Cmax in Sprague-Dawley rat at 0.1 mg/kg, po; assay type: ADME, organism-based; design: dose 0.1 mg/kg, route oral; conditions: in vivo; procedure, shortened: as §2
Rattus norvegicus [18] = test: Reduction of cumulative disease score in Lewis rat EAE model at 1 mg/kg, po administered daily for 20 days measured after 8 to 21 days relative to control; assay type: functional, organism-based; design: dose 1 mg/kg; procedure, shortened: as §5
[19] = Total body clearance in Sprague-Dawley rat at 1 mg/kg, iv; assay type: ADME, organism-based; design: dose 1 mg/kg, route intravenous; conditions: in vivo; procedure, shortened: as §4
[20] = Total body clearance in Sprague-Dawley rat at 0.1 mg/kg, iv; assay type: ADME, organism-based; design: dose 0.1 mg/kg, route intravenous; conditions: in vivo; procedure, shortened: as §4
[21] = Tmax in Sprague-Dawley rat at 0.1 mg/kg, po; assay type: ADME, organism-based; design: dose 0.1 mg/kg, route oral; conditions: in vivo; procedure, shortened: as §2
Rattus norvegicus [22] = test: Lymphopenic activity in Lewis rat assessed as reduction in blood lymphocyte counts at 0.1 mg/kg, po after 12 hrs relative to control; assay type: functional; design: scale not given: the % may be the effect or the level left; procedure, shortened: as §3
[23] = Half life in Sprague-Dawley rat at 1 mg/kg, po; assay type: ADME, organism-based; design: dose 1 mg/kg, route oral; conditions: in vivo; procedure, shortened: as §2
Rattus norvegicus [24] = test: Oral bioavailability in Sprague-Dawley rat assessed as CS-0777-phosphate at 0.1 mg/kg; assay type: ADME, organism-based; conditions: in vivo; procedure, shortened: as §2
Rattus norvegicus [25] = test: Tmax in Sprague-Dawley rat assessed as CS-0777-phosphate at 0.1 mg/kg, po; assay type: ADME, organism-based; design: dose 0.1 mg/kg, route oral; conditions: in vivo; procedure, shortened: as §2
[26] = Cmax in Sprague-Dawley rat at 1 mg/kg, po; assay type: ADME, organism-based; design: dose 1 mg/kg, route oral; conditions: in vivo; procedure, shortened: as §2
[27] = AUC (0 to infinity) in Sprague-Dawley rat at 1 mg/kg, po; assay type: ADME, organism-based, Plasma; design: time infinity, dose 1 mg/kg, route oral; conditions: blood; procedure, shortened: as §2
Rattus norvegicus [28] = test: Oral bioavailability in Sprague-Dawley rat assessed as CS-0777-phosphate at 1 mg/kg; assay type: ADME, organism-based; conditions: in vivo; procedure, shortened: as §2
Rattus norvegicus [29] = test: Tmax in Sprague-Dawley rat assessed as CS-0777-phosphate at 1 mg/kg, po; assay type: ADME, organism-based; design: dose 1 mg/kg, route oral; conditions: in vivo; procedure, shortened: as §2
Rattus norvegicus [30] = test: Half life in Sprague-Dawley rat assessed as CS-0777-phosphate at 0.1 mg/kg, po; assay type: ADME, organism-based; design: dose 0.1 mg/kg, route oral; conditions: in vivo; procedure, shortened: as §2
Rattus norvegicus [31] = test: AUC (0 to infinity) in Sprague-Dawley rat assessed as CS-0777-phosphate at 1 mg/kg, po; assay type: ADME, organism-based, Plasma; design: time infinity, dose 1 mg/kg, route oral; conditions: in vivo; procedure, shortened: as §2
[32] = Oral bioavailability in Sprague-Dawley rat at 0.1 mg/kg; assay type: ADME, organism-based; conditions: in vivo; procedure, shortened: as §2
Rattus norvegicus [33] = test: Half life in Sprague-Dawley rat assessed as CS-0777-phosphate at 1 mg/kg, po; assay type: ADME, organism-based; design: dose 1 mg/kg, route oral; conditions: in vivo; procedure, shortened: as §2
Rattus norvegicus [34] = test: Lymphopenic activity in Lewis rat assessed as recovery of blood lymphocytes at 1 mg/kg, po after 48 hrs relative to control; assay type: functional; procedure, shortened: as §3
Rattus norvegicus [35] = test: Lymphopenic activity in Lewis rat assessed as recovery in blood lymphocyte counts at 0.1 mg/kg, po after 5 days; assay type: functional, organism-based; design: dose 0.1 mg/kg; procedure, shortened: as §3
Rattus norvegicus [36] = test: Cmax in Sprague-Dawley rat assessed as CS-0777-phosphate at 1 mg/kg, po; assay type: ADME, organism-based; design: dose 1 mg/kg, route oral; conditions: in vivo; procedure, shortened: as §2
[37] = Volume of distribution at steady state in Sprague-Dawley rat at 0.1 mg/kg, iv; assay type: ADME, organism-based; design: dose 0.1 mg/kg, route intravenous; conditions: in vivo, read-out: Vdss; procedure, shortened: as §4
Rattus norvegicus [38] = test: Lymphopenic activity in Lewis rat assessed as recovery of blood lymphocytes at 0.1 mg/kg, po after 48 hrs relative to control; assay type: functional; procedure, shortened: as §3
Rattus norvegicus [39] = test: AUC (0 to infinity) in Sprague-Dawley rat assessed as CS-0777-phosphate at 0.1 mg/kg, po; assay type: ADME, organism-based, Plasma; design: dose 0.1 mg/kg, route oral, time infinity; conditions: in vivo; procedure, shortened: as §2

Sequence of Sphingosine 1-phosphate receptor 1 (Rattus norvegicus, UniProt P48303) (P48303 whole entry): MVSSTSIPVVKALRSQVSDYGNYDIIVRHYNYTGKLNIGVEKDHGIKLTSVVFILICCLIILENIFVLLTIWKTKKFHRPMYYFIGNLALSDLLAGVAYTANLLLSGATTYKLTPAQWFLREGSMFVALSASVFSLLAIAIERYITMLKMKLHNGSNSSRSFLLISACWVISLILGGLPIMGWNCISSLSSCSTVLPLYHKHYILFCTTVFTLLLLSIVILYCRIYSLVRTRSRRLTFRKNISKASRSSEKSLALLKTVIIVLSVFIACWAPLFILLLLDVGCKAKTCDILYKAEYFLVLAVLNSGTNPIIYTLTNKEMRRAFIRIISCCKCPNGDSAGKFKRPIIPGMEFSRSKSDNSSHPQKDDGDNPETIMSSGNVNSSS
Sequence of Sphingosine 1-phosphate receptor 2 (Homo sapiens) (O95136 whole entry): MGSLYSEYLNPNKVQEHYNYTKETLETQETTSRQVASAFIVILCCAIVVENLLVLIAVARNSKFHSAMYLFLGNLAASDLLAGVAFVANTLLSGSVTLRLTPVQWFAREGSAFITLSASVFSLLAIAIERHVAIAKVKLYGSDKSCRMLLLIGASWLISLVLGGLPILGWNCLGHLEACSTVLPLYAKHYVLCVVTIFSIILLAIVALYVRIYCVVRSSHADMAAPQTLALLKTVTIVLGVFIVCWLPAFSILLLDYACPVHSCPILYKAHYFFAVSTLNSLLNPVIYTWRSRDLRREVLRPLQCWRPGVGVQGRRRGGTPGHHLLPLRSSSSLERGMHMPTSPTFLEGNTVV
Sequence of Sphingosine 1-phosphate receptor 3 (Q99500 whole entry): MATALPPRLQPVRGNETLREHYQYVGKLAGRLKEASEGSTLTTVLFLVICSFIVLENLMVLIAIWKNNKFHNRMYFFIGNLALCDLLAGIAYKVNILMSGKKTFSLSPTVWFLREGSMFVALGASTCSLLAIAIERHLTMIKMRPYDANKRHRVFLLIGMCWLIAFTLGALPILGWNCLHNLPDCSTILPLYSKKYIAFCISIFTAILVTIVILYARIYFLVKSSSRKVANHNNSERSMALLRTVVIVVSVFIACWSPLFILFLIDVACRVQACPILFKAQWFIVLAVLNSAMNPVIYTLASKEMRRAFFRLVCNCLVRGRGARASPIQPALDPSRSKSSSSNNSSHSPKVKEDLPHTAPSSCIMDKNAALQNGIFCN
Sequence of Sphingosine 1-phosphate receptor 5 (Q9H228 whole entry): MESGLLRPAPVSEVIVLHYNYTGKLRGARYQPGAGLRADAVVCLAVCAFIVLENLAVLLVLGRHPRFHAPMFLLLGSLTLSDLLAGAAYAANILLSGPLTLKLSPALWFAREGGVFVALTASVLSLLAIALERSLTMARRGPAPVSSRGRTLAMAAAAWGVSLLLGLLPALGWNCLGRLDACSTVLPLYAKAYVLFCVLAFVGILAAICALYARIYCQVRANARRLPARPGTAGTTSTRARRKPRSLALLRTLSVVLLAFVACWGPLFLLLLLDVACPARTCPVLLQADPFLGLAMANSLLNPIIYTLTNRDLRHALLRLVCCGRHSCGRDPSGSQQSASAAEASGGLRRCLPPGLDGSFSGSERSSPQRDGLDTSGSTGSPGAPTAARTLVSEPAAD
Sequence of Sphingosine 1-phosphate receptor 1 (Homo sapiens, UniProt P21453) (P21453 whole entry): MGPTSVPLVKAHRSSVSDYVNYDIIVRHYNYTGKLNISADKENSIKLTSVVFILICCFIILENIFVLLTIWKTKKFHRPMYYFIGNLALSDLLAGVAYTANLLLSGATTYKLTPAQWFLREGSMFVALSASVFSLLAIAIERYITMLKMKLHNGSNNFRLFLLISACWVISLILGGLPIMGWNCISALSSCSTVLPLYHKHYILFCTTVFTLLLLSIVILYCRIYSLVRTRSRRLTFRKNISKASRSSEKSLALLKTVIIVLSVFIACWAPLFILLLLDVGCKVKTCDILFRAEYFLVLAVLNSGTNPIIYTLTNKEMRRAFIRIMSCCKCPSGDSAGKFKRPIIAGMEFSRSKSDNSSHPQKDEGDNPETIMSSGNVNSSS

Cc1ccc(CCCC(=O)c2ccc(CC[C@@](C)(N)COP(=O)(O)O)n2C)cc1
Ratio EC50 (Homo sapiens): 320
EC50 [1]: 350 nM
EC50 [2]: 21 nM
Ratio EC50 (Rattus norvegicus [3]): 100
EC50 [4]: 200 nM
EC50 [5]: 1.8 nM
Activity [6]: inactive
EC50 [7]: 1.1 nM

Cc1ccc(CCCC(=O)c2ccc(CC[C@@](C)(N)CO)n2C)cc1
AUC(0-inf) [8]: 31.7 ng·h/mL
Activity (Rattus norvegicus [9]): 18.4%
bioavailability [10]: 69.5%
Cmax (Rattus norvegicus [11]): 26.4 ng/mL
Tmax [12]: 3.25 h
half-life [13]: 5.4 h
Vd [14]: 18.1 L/kg
Activity (Rattus norvegicus [15]): Active
Activity (Rattus norvegicus [16]): inactive
Cmax [17]: 1.89 ng/mL
Activity (Rattus norvegicus [18]): Active
clearance [19]: 33.7 mL/min/kg
clearance [20]: 38 mL/min/kg
Tmax [21]: 4.75 h
Activity (Rattus norvegicus [22]): 27.4%
half-life [23]: 10.4 h
F (Rattus norvegicus [24]): 80.6%
Tmax (Rattus norvegicus [25]): 9.5 h
Cmax [26]: 18.2 ng/mL
AUC(0-inf) [27]: 346 ng·h/mL
F (Rattus norvegicus [28]): 90.8%
Tmax (Rattus norvegicus [29]): 9 h
t1/2 (Rattus norvegicus [30]): 10.9 h
AUC (Rattus norvegicus [31]): 6280 ng·h/mL
bioavailability [32]: 72.2%
t1/2 (Rattus norvegicus [33]): 11.6 h
Activity (Rattus norvegicus [34]): 30.1%
Activity (Rattus norvegicus [35]): inactive
Cmax (Rattus norvegicus [36]): 220 ng/mL
Vd [37]: 17.1 L/kg
Activity (Rattus norvegicus [38]): 71.5%
AUC (Rattus norvegicus [39]): 686 ng·h/mL

CCCCCCCCc1ccc(CC[C@](N)(CO)COP(=O)(O)O)cc1 [FTY720-P]
EC50 [4]: 1.3 nM
EC50 [5]: 0.29 nM
Activity [6]: inactive
